The record followed here is ChEMBL document CHEMBL3228043, “Alkylating nucleosides. 2. Synthesis and cytostatic activity of bromomethylpyrazole and pyrazole nitrogen mustard nucleosides” (1979).

The structures appear in SMILES notation. Values after ≈ are worked out from the molar mass of the structure shown.

The test system of the test is HeLa. Description: Cytostatic activity against human HeLa cells after 72 hrs by FCR-based colorimetric method. It counts as functional. To be noted: read-out: ED50 (the source's name). Put shortly: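 HeLa cells seeded at 10⁵ cells/mL in Minimal Eagle's medium with 10% fetal calf serum in Leighton tubes at 37 °C; after 2-3 h attachment, compound added as suspension in sterile saline with 0.05% (v/v) Tween 80 (10% of final volume). Incubated 72 h at 37 °C; growth estimated from cell protein by Oyama-Eagle colorimetric method; 6-mercaptopurine positive control.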
Consider `CC(=O)OC[C@H]1O[C@@H](n2nc(C(N)=O)cc2CBr)[C@H](OC(C)=O)[C@@H]1OC(C)=O`, for which the EC50 worked out at 2 µg/mL (≈ 4.33 µM).

With `CCOC(=O)c1cc(CBr)nn1[C@@H]1O[C@H](COC(C)=O)[C@@H](OC(C)=O)[C@H](OC(C)=O)[C@H]1OC(C)=O`, the EC50 came to 5 µg/mL (≈ 8.88 µM). In the case of `CCOC(=O)c1cc(CBr)nn1[C@H]1O[C@H](COC(C)=O)[C@@H](OC(C)=O)[C@H](OC(C)=O)[C@H]1OC(C)=O`, the EC50 is 5 µg/mL (≈ 8.88 µM). As for `CCOC(=O)c1cc(CN(CCCl)CCCl)nn1[C@@H]1OC[C@@H](OC(C)=O)[C@@H](OC(C)=O)[C@H]1OC(C)=O`, the figure is greater than 100 µg/mL. Consider `CC(=O)O[C@@H]1[C@H](OC(C)=O)[C@H](OC(C)=O)CO[C@H]1n1nc(CBr)cc1C(N)=O`, for which the EC50 stood at 3 µg/mL (≈ 6.49 µM). Under `Br.NCc1cc(C(N)=O)n([C@@H]2O[C@H](CO)[C@@H](O)[C@H]2O)n1` stands greater than 100 µg/mL; under `CC(=O)OC[C@H]1O[C@@H](n2nc(CN(CCCl)CCCl)cc2C(N)=O)[C@H](OC(C)=O)[C@@H]1OC(C)=O`, 35 µg/mL (≈ 66.9 µM); under `CCOC(=O)c1cc(CBr)n([C@@H]2O[C@H](COC(C)=O)[C@@H](OC(C)=O)[C@H](OC(C)=O)[C@H]2OC(C)=O)n1`, 6 µg/mL (≈ 10.7 µM). As for `CC(=O)OC[C@H]1O[C@@H](n2nc(CBr)cc2C(N)=O)[C@H](OC(C)=O)[C@@H](OC(C)=O)[C@@H]1OC(C)=O`, the figure is 4 µg/mL (≈ 7.49 µM); as for `Br.NCc1cc(C(N)=O)n([C@@H]2OC[C@@H](O)[C@@H](O)[C@H]2O)n1`, greater than 100 µg/mL. As to `CC(=O)OC[C@H]1O[C@@H](n2nc(CBr)cc2C(N)=O)[C@H](OC(C)=O)[C@@H]1OC(C)=O`, the EC50 was 2 µg/mL (≈ 4.33 µM). For `Sc1ncnc2nc[nH]c12` [MERCAPTOPURINE ANHYDROUS], the EC50 amounted to 0.1 µg/mL (≈ 0.657 µM).

`CCOC(=O)c1cc(CBr)nn1[C@@H]1OC[C@@H](OC(C)=O)[C@@H](OC(C)=O)[C@H]1OC(C)=O`: the EC50 is 2 µg/mL (≈ 4.07 µM). `CCOC(=O)c1cc(CBr)nn1[C@@H]1O[C@H](COC(C)=O)[C@@H](OC(C)=O)[C@H]1OC(C)=O`: the EC50 is 2.5 µg/mL (≈ 5.09 µM). In the case of `CC(=O)O[C@@H]1[C@H](OC(C)=O)[C@H](OC(C)=O)CO[C@H]1n1nc(CN(CCCl)CCCl)cc1C(N)=O`, the EC50 came out at 50 µg/mL (≈ 95.5 µM). Under `CCOC(=O)c1cc(CN(CCCl)CCCl)nn1[C@@H]1O[C@H](COC(C)=O)[C@@H](OC(C)=O)[C@H]1OC(C)=O` stands greater than 100 µg/mL; under `CC(=O)OC[C@H]1O[C@@H](n2nc(CN(CCCl)CCCl)cc2C(N)=O)[C@H](OC(C)=O)[C@@H](OC(C)=O)[C@@H]1OC(C)=O`, greater than 100 µg/mL.

`CCOC(=O)c1cc(CN(CCCl)CCCl)nn1[C@@H]1O[C@H](COC(C)=O)[C@@H](OC(C)=O)[C@H](OC(C)=O)[C@H]1OC(C)=O`: the EC50 is greater than 100 µg/mL. In the case of `Br.NCc1cc(C(N)=O)n([C@@H]2O[C@H](CO)[C@@H](O)[C@H](O)[C@H]2O)n1`, the EC50 was greater than 100 µg/mL.
